Assay outcomes (PubChem)
HIV Rev-RRE inh: inhibitors of HIV-1 Rev-RRE RNA interaction; AID 704; Rev peptide-RRE RNA binding, FRET; actives 0.79% (n = 97,000); P05866; inhibition, % at 8 µM;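 active = inhibition above the screen-wide mean plus 3 SD, cut at about 35% in these data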
Target sequence (P05866 whole entry, looked up): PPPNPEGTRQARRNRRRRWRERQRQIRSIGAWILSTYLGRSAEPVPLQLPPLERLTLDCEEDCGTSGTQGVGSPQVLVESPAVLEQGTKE
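Test system: labelled RRE RNA duplex and labelled Rev peptide. Times: 5 min compound–RNA preincubation, then 15 min with peptide, 25 °C. Doses: single-dose 8 µM. Measured by: FRET, excitation 480 nm, emission 540 nm donor and 671 nm acceptor. Measure: % inhibition of FRET ratio versus controls.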
CYP2C9 inhib: inhibitors of human CYP2C9; P11712; actives 20% (n = 96,000); inhibition, % at 5 µM; CYP2C9 Supersomes, luciferin-H conversion, luminescence;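 active = blocking of liver enzyme CYP2C9 beyond about 50% at 5 µM, limit read from the data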
Cav3 T inh: inhibitors of human Cav3.2 T-type calcium channel; B-score at 10 µM; AID 449739; actives 4% (n = 100,000); Cav3.2-expressing cells, Fluo-4 calcium fluorescence FDSS; hits give low values; O95180;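 active = single-dose well whose peak fluorescence ratio is a statistical outlier from its plate by either plate-standardised score or position-corrected B-score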
CYP2C9 act: increases human cytochrome P450 2C9 activity; P11712; recombinant CYP2C9, luciferin-H conversion, luminescence; hits give high values; factor 1 = untreated enzyme, 0 = blocked; activation factor at 5 µM; actives 1.4% (n = 96,000);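 active = activation factor of 2 or more for CYP2C9 at a 5 µM dose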
CYP2C19 inh: blocks human cytochrome P450 2C19. actives 21% (n = 96,000). AID 778. inhibition, % at 5 µM. CYP2C19 Supersomes, luciferin-H EGE luminescence, 30 min;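 active = CYP2C19 inhibition above a set limit at 5 µM in the primary screen, cut at about 50% in these data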
Target sequence (P33261 whole entry, looked up): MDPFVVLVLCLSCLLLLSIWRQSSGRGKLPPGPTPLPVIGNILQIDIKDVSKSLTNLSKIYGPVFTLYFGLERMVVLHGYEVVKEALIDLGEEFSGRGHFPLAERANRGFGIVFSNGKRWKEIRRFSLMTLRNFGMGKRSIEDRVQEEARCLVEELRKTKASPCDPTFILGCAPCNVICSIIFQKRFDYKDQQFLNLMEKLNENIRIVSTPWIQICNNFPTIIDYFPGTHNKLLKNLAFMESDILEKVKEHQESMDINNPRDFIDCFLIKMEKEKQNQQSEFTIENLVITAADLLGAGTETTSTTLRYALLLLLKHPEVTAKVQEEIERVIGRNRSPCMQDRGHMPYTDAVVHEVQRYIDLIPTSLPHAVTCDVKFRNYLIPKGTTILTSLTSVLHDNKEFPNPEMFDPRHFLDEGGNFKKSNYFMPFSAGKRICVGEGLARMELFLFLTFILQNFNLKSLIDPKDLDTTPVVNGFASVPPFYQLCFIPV
CYP2C19 activ: activators of human cytochrome P450 2C19; P33261; recombinant CYP2C19, luciferin-H EGE luminescence; hits give high values; 0 = fully inhibited enzyme, 1 = untreated enzyme; activation factor at 5 µM; 96,000 tested, under 10 active; AID 1025;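 active = activation factor of at least 2 at 5 µM in the primary screen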
Of the large screens only hits and unclear results are named; the others gave an inactive call. Rows were chosen to be rich in hits. Some 27% of all compounds tested hit in one or more screens of this group.

C=CCNC(=O)CN(c1ccc(F)cc1)S(=O)(=O)c1ccc(OC)cc1	CYP2C9 inhib 64, CYP2C19 inh 92 (no result: Cav3 T inh)
C=CCOC(=O)C1=C(C)NC(C)=C(C(=O)OCC=C)C1c1ccc(O)cc1	CYP2C9 inhib 100, CYP2C19 inh 100 (no result: HIV Rev-RRE inh)
C=CCn1c(SCc2c(Cl)cccc2Cl)nnc1-c1cccnc1	CYP2C19 inh 53.7
Cc1ccc2[nH]c(=O)c(CN(CCc3ccccc3)C(=O)N3CCOCC3)cc2c1	none (no result: Cav3 T inh)
CCOC(=O)Cn1nnnc1CN(Cc1cccs1)Cc1cc2cc(C)cc(C)c2[nH]c1=O	CYP2C19 inh 62.8 (no result: Cav3 T inh)
O=C(CC(c1ccccc1)c1cc(Cl)ccc1O)N1CCOCC1 (configuration not stated)	none
O=S(=O)(Cc1ccccc1)N1CCCC(c2nc(-c3ccc(F)cc3)no2)C1 (configuration not stated)	none
COc1ccc(OCC(O)CN(C2CCCCC2)C2CCCCC2)cc1 (configuration not stated)	none
O=C(c1cccnc1)N1CCN(C(=O)c2cccs2)CC1	none
COC(=O)c1[nH]c2ccc(C)cc2c1NC(=O)Nc1ccc(OC)cc1	CYP2C19 inh 54
O=C(Cn1nc(-c2ccc(F)cc2)ccc1=O)Nc1ccc(C(=O)NC2CC2)cc1	none
COc1ccc(-c2noc(-c3ccc(Br)o3)n2)cc1OC	none
COCCNC(=O)c1onc(CSc2ccccc2C)c1C(=O)O	none
Cc1ccc2[nH]c3c(c2c1)CN(C(=O)CN1CCN(c2ccccc2F)CC1)CC3	CYP2C9 inhib 52.9
COc1ccc(C(=O)CSc2nnc(Cn3cnc4ccccc43)o2)cc1	none
CCc1ccc(NCCC(=O)c2ccc(Br)cc2)cc1	CYP2C9 inhib 50, CYP2C19 inh 86
COc1nc(-c2ccncc2)nc2ccccc12	CYP2C9 inhib 72, CYP2C19 inh 74
O=C(CC(=O)N/N=C/c1ccc(Cl)cc1Cl)NCc1ccccc1	CYP2C19 inh 55.3
COc1cccc(-n2c(Cc3cc(=O)[nH]c(=O)[nH]3)nnc2SCC(=O)N2CCCCC2)c1	none
Cc1cc(C)c(C)c(S(=O)(=O)NCc2ccc(C(=O)N3CCCCC3)cc2)c1C	none (no result: CYP2C9 inhib, CYP2C9 act, CYP2C19 inh, CYP2C19 activ)
CC(NC(=O)COc1ccccc1)C(c1ccccc1)N1CCN(C)CC1 (configuration not stated)	none (no result: HIV Rev-RRE inh)
CCCCCOc1ccc(CN2CCOCC2)cc1Cl	CYP2C9 inhib 55, CYP2C19 inh 76 (no result: HIV Rev-RRE inh, Cav3 T inh)
COc1ccc(C(=O)NCC(C)C)c(OC)c1	none (no result: CYP2C9 inhib, CYP2C9 act, CYP2C19 inh, CYP2C19 activ)
COC(=O)c1cc(OC)c(OC)cc1NC(=O)CN1CCOCC1	none
Cc1cc2ccccc2c(=O)n1CC(=O)NCC(=O)N1CCN(c2ccccc2F)CC1	Cav3 T inh -3.8, CYP2C9 act 2.1
Cc1ccccc1C1C(C#N)=C2NC(=O)c3c(sc4c3CCCCC4)N2C2=C1C(=O)CC(C)(C)C2 (configuration not stated)	HIV Rev-RRE inh 40 (no result: Cav3 T inh)
CCOc1ccccc1N1CCN(CC(=O)Nc2nnc(CC)s2)CC1	none (no result: CYP2C9 inhib, CYP2C9 act, CYP2C19 inh, CYP2C19 activ)
Cc1nc2c(C(=O)NCc3ccc(F)cc3)c[nH]n2c(=O)c1Cl	CYP2C9 inhib 63.2
c1ccc(Cc2nnc3sc(-c4cccnc4)nn23)cc1	CYP2C9 inhib 63.5, CYP2C19 inh 98.4
COn1cnnc1-c1ccccc1	HIV Rev-RRE inh 41
OCC1(C2=NOC(O)(C(F)(F)F)C2)CCCCC1 (configuration not stated)	none
COc1ccc(NC(=O)C(C)Sc2ccccc2)cc1 (configuration not stated)	CYP2C9 inhib 64, CYP2C19 inh 51
O=C(c1ccccc1Nc1ccc(SC(F)F)cc1)N1CCCCC1	CYP2C9 inhib 53, Cav3 T inh -7, CYP2C19 inh 88
COc1ccc(C2c3sc(=O)[nH]c3SC3C4CCC(C4)C23)cc1 (configuration not stated)	CYP2C19 inh 56
C/C(=N/NC(=O)c1ccco1)c1cccc(NC(=O)c2ccc(C)o2)c1	none
c1ccc(C(c2nnnn2Cc2ccco2)N2CCN(c3nc4ccccc4s3)CC2)cc1 (configuration not stated)	Cav3 T inh -3.39 (no result: CYP2C9 inhib, CYP2C9 act, CYP2C19 inh, CYP2C19 activ)
Cc1ccccc1NC(=O)COc1nsnc1N1CCOCC1	CYP2C19 inh 60
Cc1cc2ccccc2n1CCNC(=O)C1CCCCC1	CYP2C19 inh 68.5
Cc1ccc(NC(=O)N2CCOCC2)c(C)c1	none
COc1cccc(CNc2ccc(Br)cn2)c1O	Cav3 T inh -6.5
O=C(O)CCc1nn2c3ccccc3nc2n(CCN2CCCCC2)c1=O	none (no result: CYP2C9 inhib, CYP2C9 act, CYP2C19 inh, CYP2C19 activ)
Cc1ccc(OCCN2C(=O)c3ccccc3C2=O)cc1	CYP2C19 inh 81
CCOC(=O)CSC1=Nc2ccccc2C2=NC(CC(=O)NCc3ccc4c(c3)OCO4)C(=O)N12 (configuration not stated)	none
COc1ccccc1C(c1nnnn1C1CCCC1)N1CCN2CCCC2C1 (configuration not stated)	CYP2C9 inhib 85
CCOC(=O)c1sc(NC(=O)CCN2C(=O)c3cccc([N+](=O)[O-])c3C2=O)c(C(=O)OCC)c1C	CYP2C9 inhib 56.7
CCc1c(C(=O)O)[nH]c2ccc(Br)cc12	none
Cc1ccc(NCCC(=O)c2ccc(Br)cc2)cc1	CYP2C19 inh 79
O=C(/C=C/c1cccc([N+](=O)[O-])c1)NCCSc1ccccc1	Cav3 T inh -3.7
COc1cc(OC)cc(C(=O)OCc2cc3ccccc3[nH]c2=O)c1	none
CC1=C(C/C=C(\C)CCC[C@H](C)CCC[C@H](C)CCCC(C)C)C(=O)c2ccccc2C1=O	none (no result: HIV Rev-RRE inh, CYP2C9 inhib, CYP2C9 act, CYP2C19 inh, CYP2C19 activ)
O=C(CN1CCN(C(=O)c2cccs2)CC1)NC1CCCCC1	none (no result: Cav3 T inh)
Cn1nc(C(F)(F)F)cc1C(=O)NC1CCCCCC1	none
CCOc1cc(C)ccc1OCc1nnc(SCC(=O)c2cccc([N+](=O)[O-])c2)n1C	none
COc1ccc(C2C3=C(CCCC3=O)Nc3nc4ccccc4n32)cc1OC (configuration not stated)	none (no result: CYP2C9 inhib, Cav3 T inh, CYP2C9 act, CYP2C19 inh, CYP2C19 activ)
CC(=O)c1cccc(NC(=O)Nc2ccc3c(c2)N(C)C(=O)CS3)c1	CYP2C9 inhib 59.4, CYP2C19 inh 67.9
O=C(c1cccc2c1C(=O)N(Cc1cccnc1)C2)N1CCN(c2ccccc2)CC1	none
O=C(O)C=C1CCN(c2ncc(C(F)(F)F)cc2Cl)CC1	none (no result: CYP2C9 inhib, CYP2C9 act, CYP2C19 inh, CYP2C19 activ)
Cc1nnsc1C(=O)NC(C)C12CC3CC(CC(C3)C1)C2 (configuration not stated)	CYP2C19 inh 52.1
Oc1ccccc1-c1nnc(COc2ccc(Cl)cc2Cl)o1	Cav3 T inh -5.9
CCCc1nc2ccccc2n1CCOc1ccccc1	Cav3 T inh -5.3, CYP2C19 inh 61
COc1ccc(C2C3=C(N=C4SCC(=O)N42)c2ccccc2CC3)cc1OC (configuration not stated)	CYP2C9 inhib 54
CCCNC(=O)c1ccccc1NC(=O)c1ccccc1N(C)S(C)(=O)=O	none (no result: CYP2C9 inhib, CYP2C9 act, CYP2C19 inh, CYP2C19 activ)
